Bioassay records from PubChem BioAssay.
TAAR1 antag – antagonists of human TAAR1. Q96RJ0. CHO RD-HGA16 TAAR1, Fluo-8 calcium fluorescence, antagonist. inhibition, % at 3 µM. 1.5% of 360,000 active;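 active = inhibition above a per-plate cutoff, the mean inhibition of test compounds on that plate plus 3 SD, cut at about 49% in these data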;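 also: 0% = DMSO plus EC80 beta-PEA response and 100% = DMSO alone without agonist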
Target sequence (Q96RJ0 whole entry, looked up): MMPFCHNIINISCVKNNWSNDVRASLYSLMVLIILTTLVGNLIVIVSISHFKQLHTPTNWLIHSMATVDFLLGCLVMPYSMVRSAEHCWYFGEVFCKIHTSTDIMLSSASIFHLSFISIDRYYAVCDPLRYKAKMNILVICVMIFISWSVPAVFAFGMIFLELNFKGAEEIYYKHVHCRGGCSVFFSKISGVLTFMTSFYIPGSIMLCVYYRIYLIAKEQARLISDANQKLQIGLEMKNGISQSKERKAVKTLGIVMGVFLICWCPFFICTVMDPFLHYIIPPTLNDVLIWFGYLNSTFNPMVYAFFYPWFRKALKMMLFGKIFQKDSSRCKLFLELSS
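System: CHO RD-HGA16 cells bearing hTAAR1. Reagent: EC80 β-phenethylamine stimulus. Schedule: seeding 17-24 h prior, 75-min 37 °C, 30-min RT dye loading. Signal: Fluo-8 intracellular calcium dye fluorescence, real-time kinetic reads. Read-out: % inhibition from peak post-agonist over basal fluorescence ratio. Benchmarks: vehicle wells and EC80 agonist wells. Replicates: n of 1.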
Rce1 inh – blocks yeast Ras-converting enzyme. calls only. yeast membranes, quenched prenylated peptide cleavage fluorescence. 0.27% of 290,000 active;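 active = fall in fluorescence gain of 50% or more versus controls, with final raw signal at or below 3038400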;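 also: plate controls were neutral control wells for no effect and wells lacking membranes for full effect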
TAAR1 ag – human TAAR1 agonism | 0.99% of 360,000 active | activation, % at 3 µM | Q96RJ0 | CHO RD-HGA16 TAAR1, Fluo-8 calcium fluorescence; vehicle wells 0%, saturating PEA agonist 100%;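 active = activation above the mean activation of all test compounds in the run plus 3 SD, cut at about 38% in these data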
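Test system: RD-HGA16 (CHO) cells co-expressing Gα16 and hTAAR1 / Benchmarks: DMSO vehicle as 0%, PEA at EC100 as 100% / Repeats: no replicates (n 1) / Measure: % activation from peak over basal fluorescence ratio, DMSO-to-PEA scaled / Timing: 17-24 h plating, Fluo-8 75 min 37 °C, 30 min RT / Technique: kinetic Fluo-8 calcium fluorescence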
VLA-4 inh – inhibition in a human VLA-4 binding assay | VLA-4 expressing cells, ligand binding flow cytometry | AID 2557 | inhibition, % (about 7 µM as worked out from the volumes in the protocol) | 0.2% of 330,000 active | P13612; in the data active = inhibition above about 50%
Platelet DG rel – modulates dense granule release in human platelets; AID 1663; inhibition, %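 (compounds screened at 7.5 µM in platelet-rich plasma)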; 0.22% of 300,000 active; human platelet-rich plasma, SFLLRN dense granule ATP release, luminescence;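 active = mean replicate score, as percent of positive control, at or above 50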
VLA-4 mod pick – human VLA-4 allosteric modulation in cherry picked compounds; inhibition, % at 6.7 µM; 2% of 1,300 active; AID 2813; U937 cells, HUTS-21 LIBS mAb binding, flow cytometry; LDV ligand present at threefold Kd; shares compounds with VLA-4 inh; in the data active = inhibition above about 40%;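 also: 0% = ligand without compound and 100% = no ligand background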
* = called active by the depositor; i = inactive; nt = not tested or not shown; + = active, no number; ! = a repeat was not active. Rows were chosen to be rich in hits. Some 2.6% of all compounds tested hit in one or more screens of this group.

SMILES	TAAR1 antag	Rce1 inh	TAAR1 ag	VLA-4 inh	Platelet DG rel	VLA-4 mod pick
CCNC(=S)Nc1cc(OCC)c(N2CCOCC2)cc1OCC	7.1	i	4.5	45.2	10.6	1.3
O=C(CN1CCCCC1)N1N=C(c2cccs2)CC1c1cccs1 (stereo not drawn)	8.7	i	2.3	40.4	0.5	-1.2
COc1ccc(Br)cc1CNC(=O)CCCc1cn(C)c2ccccc12	-0.1	i	-1.8	53.1*	6.4	-3.5
COc1cccc2sc3cc(C#Cc4ccccn4)ccc3c(=O)c12	39.1	nt	14.8	-8.2	nt	nt
COc1cccc(-c2sc3ccc(OC)cc3c2-c2ccc(OCCN(C)C)cc2)c1	51.0*	nt	37.2	51.5*	nt	8.8
COC(=O)c1c(NC(=O)c2ccco2)sc2c1CCC2	14.0	i	4.7	92.3*	-3.5	-4.9
CCOc1ccc(CN2CCN(CC(O)Cn3c4ccccc4c4ccccc43)CC2)cc1 (stereo not drawn)	-1.8	i	2.1	51.1*	-4.8	10.0
CCc1c(C)c2ccc(OC(C)C(=O)NC(Cc3c[nH]c4ccc(O)cc34)C(=O)O)c(C)c2oc1=O (stereo not drawn)	7.8	i	0.1	51.5*	5.4	11.0
COc1cccc2[nH]c3c(=O)n(CCCN4CCOCC4)cnc3c12	-7.9	i	0.8	-0.6	-0.1	10.0
CCCCn1c(NC(=O)c2ccccc2)c(C#N)c2nc3ccccc3nc21	12.3	nt	16.3	nt	nt	nt
CCCc1ccc(OCc2ccc(C(=O)NCc3cccnc3)o2)c(OC)c1	-1.8	i	4.3	55.8*	-8.1	8.4
Cc1cccc(C(=O)OCC(=O)N2CCCCCC2)c1C	-0.9	nt	1.7	-1.8	nt	0.0
O=C(NCc1cccc(Cl)c1)C1CCC(=O)N(CCN2CCOCC2)C1 (stereo not drawn)	-13.2	i	2.9	-7.3	0.8	nt
O=C(N/N=C/c1ccc(Cl)c([N+](=O)[O-])c1)c1cc(-c2ccccc2)nc2ccccc12	-2.2	i	1.9	56.4*	-18.4	5.3
CCCCC[C@@H]1C=C(C(=O)O)[C@H](c2cccc(C)c2)N1S(=O)(=O)c1ccc(C)cc1	-1.3	nt	0.8	21.9	nt	0.6
C[C@@H]1ON(C)[C@H]2C[C@H]3c4[nH]c5c(-c6ccccc6)cccc5c4CCN3C(=O)[C@@H]12	28.3	nt	7.1	nt	nt	nt
CCN(CC(=O)NCc1ccc(Cl)cc1)S(=O)(=O)c1ccc(F)cc1	-10.2	i	-2.5	-3.7	-10.5	11.8
Cc1ccc(S(=O)(=O)C(NC(=O)c2ccccc2)=C(Cl)Cl)cc1	0.1	i	8.7	53.6*	1.0	-1.1
Nc1nonc1-n1nnc(C(=O)N/N=C/c2ccc(OCc3ccccc3)cc2)c1CNc1ccccc1	-19.4	i	0.1	0.2	2.8	nt
Cn1cccc1C(=O)NC(=O)COC(=O)c1ccccc1O	3.7	i	19.4	55.0*	14.6	3.3
O=C(N/N=C/c1ccc(Cl)cc1)c1cc(-c2cccnc2)nc2ccccc12	11.6	i	7.5	49.9*	-9.5	18.3
CC(C)(C)N(NC(=O)Nc1ccccc1)C(=O)c1ccccc1Cl	-1.7	i	7.8	93.7*	3.0	-15.5
CCCc1nc2ccccc2[nH]1	16.6	i	10.7	0.7	7.2	nt
CCOc1ccc(Oc2c(/C=N/NC(=O)COc3ccccc3OC)c(C)nn2-c2ccccc2)cc1	18.2	i	0.9	46.1	-12.5	2.9
CN1CC(=O)Nc2ccc(Br)cc2C1=O	-8.9	i	3.9	52.2*	15.8	2.1
Nc1ncnc2nc(SCCOc3ccc(Cl)cc3)[nH]c12	7.5	i	8.2	44.4	0.7	-1.2
CCOC(=O)c1cccc(NC(=O)CN(c2ccc(C)cc2)S(=O)(=O)c2c(C)n[nH]c2C)c1	8.4	i	16.2	57.1*	-1.2	-6.7
CCc1ccc(N2C(=O)c3cc(N4CCOCC4)c([N+](=O)[O-])cc3C2=O)cc1	nt	i	nt	42.9	1.1	-11.8
